Measurements: ChEMBL document CHEMBL1149466, “Synthesis and pharmacochemical study of novel polyfunctional molecules combining anti-inflammatory, antioxidant, and hypocholesterolemic properties” (Bioorg Med Chem Lett, 2006)
The source made the active and inactive calls. No cut-off for these calls is given here.

Key:
Rattus norvegicus [1] = assay: Gastrointestinal toxicity in rat at 1350 umol/kg, sc; assay type: organism-based; conditions: in vivo
In short: (§1)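 Female rats dosed sc once daily for four days. Mortality, perforating GI ulcer incidence, melena defecation and body weight loss recorded 24 h after last dose.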

Rattus norvegicus [2] = assay: Anti-inflammatory activity against paw edema induced by carrageenan in fischer rat at 300 umol/kg, ip; assay type: functional
In short: (§2)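 Carrageenan paw edema in rats; compounds given ip at 300 µmol/kg. Read-out % paw weight increase versus controls, converted to % edema inhibition; mean of 4-9 rats from two independent experiments, Student's t test.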

Rattus norvegicus [3] = assay: Increase in paw weight in Fischer rats at 300 umol/kg, ip; assay type: functional; in short: as §2
[4] = tested on: Radical scavenging activity; assay: DPPH radical scavenging activity at 0.1 mM; assay type: functional
In short: (§3)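 Radical scavenging measured as % interaction with stable free radical DPPH (0.2 mM) after 30 min incubation, compounds at 0.2, 0.1 and 0.05 mM.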

[5] = tested on: Radical scavenging activity; assay: DPPH radical scavenging activity at 0.2 mM; assay type: functional; in short: as §3
[6] = tested on: Radical scavenging activity; assay: DPPH radical scavenging activity at 0.05 mM; assay type: functional; in short: as §3
Rattus norvegicus [7] = assay: Gastrointestinal toxicity in rat at 84 umol/kg, sc; assay type: organism-based; conditions: in vivo; in short: as §1
Rattus norvegicus [8] = assay: Inhibition of arthritis in rat at 300-600 umol/kg, id; assay type: functional
In short: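 Arthritis induced in rats by id injection of complete Freund's adjuvant; compounds dosed 300-600 µmol/kg for 14 days, arthritic score assessed day 15 post adjuvant, % inhibition versus controls; mean of 4-6 rats, Student's t test.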

[9] = tested on: Radical scavenging activity; assay: Inhibition of lipid peroxidation of rat hepatic microsomal membrane lipids; assay type: functional, Liver
Rattus norvegicus [10] = assay: Decrease in triglyceride level in rat at 56 umol/kg, ip; parameters: scale not given: the % may be the effect or the level left; conditions: route intraperitoneal
Rattus norvegicus [11] = assay: Decrease in total cholesterol level in rat at 56 umol/kg, ip; parameters: scale not given: the % may be the effect or the level left; conditions: route intraperitoneal
Rattus norvegicus [12] = assay: Decrease in LDL cholesterol level in rat at 56 umol/kg, ip; parameters: scale not given: the % may be the effect or the level left; conditions: route intraperitoneal
[13] = tested on: Radical scavenging activity; assay: Inhibition of lipid peroxidation of rat hepatic microsomal membrane lipids at 1 mM; conditions: Liver
[14] = molecular target: T1, Seed linoleate 13S-lipoxygenase-1 (Glycine max, UniProt P08170); assay: Inhibition of soybean lipoxygenase; assay type: functional
T1 sequence (P08170 whole entry): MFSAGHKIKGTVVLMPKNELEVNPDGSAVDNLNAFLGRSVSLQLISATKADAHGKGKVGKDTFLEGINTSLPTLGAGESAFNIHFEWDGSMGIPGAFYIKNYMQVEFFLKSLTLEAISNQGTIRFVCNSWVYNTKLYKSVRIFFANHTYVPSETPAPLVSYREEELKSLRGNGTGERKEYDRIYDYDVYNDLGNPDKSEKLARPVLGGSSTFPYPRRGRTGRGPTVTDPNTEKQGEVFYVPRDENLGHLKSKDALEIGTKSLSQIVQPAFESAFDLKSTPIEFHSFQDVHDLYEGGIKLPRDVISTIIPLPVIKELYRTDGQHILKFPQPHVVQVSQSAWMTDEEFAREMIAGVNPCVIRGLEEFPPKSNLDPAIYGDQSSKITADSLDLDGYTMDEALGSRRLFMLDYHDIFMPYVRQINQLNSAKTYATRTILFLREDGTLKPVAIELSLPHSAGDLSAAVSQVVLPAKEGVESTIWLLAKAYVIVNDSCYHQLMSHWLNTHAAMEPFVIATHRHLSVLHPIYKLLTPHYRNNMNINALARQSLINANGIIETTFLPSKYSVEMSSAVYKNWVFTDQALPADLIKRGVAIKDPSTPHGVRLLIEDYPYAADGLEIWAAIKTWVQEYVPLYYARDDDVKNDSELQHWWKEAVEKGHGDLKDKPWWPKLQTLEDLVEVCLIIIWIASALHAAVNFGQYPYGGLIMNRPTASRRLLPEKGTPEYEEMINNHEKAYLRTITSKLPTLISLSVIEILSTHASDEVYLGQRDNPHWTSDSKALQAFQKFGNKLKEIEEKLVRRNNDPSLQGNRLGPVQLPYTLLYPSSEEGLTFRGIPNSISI
In short: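 Soybean lipoxygenase, 220 U/ml, with sodium linoleate (100 μM) substrate, pH 9, 28 °C, 5 min; IC50 determined.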

Rattus norvegicus [15] = assay: Decrease in LDL cholesterol level in rat at 200 umol/kg, ip; parameters: scale not given: the % may be the effect or the level left; conditions: route intraperitoneal
Rattus norvegicus [16] = assay: Decrease in total cholesterol level in rat at 200 umol/kg, ip; parameters: scale not given: the % may be the effect or the level left; conditions: route intraperitoneal
Rattus norvegicus [17] = assay: Decrease in triglyceride level in rat at 200 umol/kg, ip; parameters: scale not given: the % may be the effect or the level left; conditions: route intraperitoneal

## COc1ccc2cc([C@H](C)C(=O)O)ccc2c1 [NAPROXEN]
Rattus norvegicus [1]
  Activity: Toxic
Rattus norvegicus [2]
  inhibition in vivo at 300 µmol/kg: 51%
Rattus norvegicus [3]
  Activity: 28.7%

## COc1ccc2c(c1)c(CC(=O)N1CCCC1C(=O)NCCS)c(C)n2C(=O)c1ccc(Cl)cc1 (stereo unspecified)
[4]
  Activity: inactive
[5]
  Activity: inactive
[6]
  Activity: inactive
Rattus norvegicus [2]
  inhibition in vivo at 300 µmol/kg: 17%
Rattus norvegicus [7]
  Activity: Non-toxic
Rattus norvegicus [8]
  Inhibition: 50.8%
Rattus norvegicus [3]
  Activity: 48.5%

## CCOC(=O)C(CS)NC(=O)C1CCCCN1C(=O)C(C)c1ccc2cc(OC)ccc2c1 (stereo unspecified)
[9]
  IC50: 122 µM
[4]
  Activity: 46%
Rattus norvegicus [10]
  Activity: 21.3%
[5]
  Activity: 76.7%
[6]
  Activity: 23.5%
Rattus norvegicus [11]
  Activity: 40%
Rattus norvegicus [2]
  inhibition in vivo at 300 µmol/kg: 50.7%
Rattus norvegicus [3]
  Activity: 34.9%
Rattus norvegicus [12]
  Activity: 52%

## COc1ccc2c(c1)c(CC(=O)O)c(C)n2C(=O)c1ccc(Cl)cc1 [INDOMETHACIN]
Rattus norvegicus [2]
  inhibition in vivo at 300 µmol/kg: 53.9%
Rattus norvegicus [7]
  Activity: Toxic
Rattus norvegicus [3]
  Activity: 27%

## CCOC(=O)[C@@H](N)CS
[13]
  inhibition: 49%

## NCCS
[13]
  inhibition: 37%

## COc1ccc2cc(C(C)C(=O)N3CCCC3C(=O)NCCS)ccc2c1 (stereo unspecified)
[4]
  Activity: 56.3%
[5]
  Activity: 78.9%
[6]
  Activity: 28.8%
Rattus norvegicus [1]
  Activity: Non-toxic
Rattus norvegicus [2]
  inhibition in vivo at 300 µmol/kg: 26.7%
[14]
  IC50: 35 µM
Rattus norvegicus [8]
  Inhibition: 51.6%
Rattus norvegicus [3]
  Activity: 42.9%

## CCOC(=O)C(CS)NC(=O)C1CCCN1C(=O)C(C)c1ccc2cc(OC)ccc2c1 (stereo unspecified)
[9]
  IC50: 320 µM
[4]
  Activity: 61.9%
Rattus norvegicus [10]
  Activity: 68.7%
[5]
  Activity: 86.3%
[6]
  Activity: 32.1%
Rattus norvegicus [1]
  Activity: Non-toxic
Rattus norvegicus [11]
  Activity: 58%
Rattus norvegicus [2]
  inhibition in vivo at 300 µmol/kg: 23.7%
[14]
  IC50: 48 µM
Rattus norvegicus [8]
  Inhibition: 100%
Rattus norvegicus [3]
  Activity: 44.6%
Rattus norvegicus [12]
  Activity: 55%

## CCOC(=O)C(CS)NC(=O)C1CCCN1C(=O)Cc1c(C)n(C(=O)c2ccc(Cl)cc2)c2ccc(OC)cc12 (stereo unspecified)
Rattus norvegicus [15]
  Activity: 48.4%
[9]
  IC50: 390 µM
[4]
  Activity: 44.2%
[5]
  Activity: 69.7%
[6]
  Activity: 31.1%
Rattus norvegicus [16]
  Activity: 78%
Rattus norvegicus [2]
  inhibition in vivo at 300 µmol/kg: 14.3%
Rattus norvegicus [7]
  Activity: Non-toxic
[14]
  IC50: 200 µM
Rattus norvegicus [8]
  Inhibition: 77.4%
Rattus norvegicus [17]
  Activity: 55.7%
Rattus norvegicus [3]
  Activity: 50.1%

## COc1ccc2cc(C(C)C(=O)N3CC(O)CC3C(=O)NCCS)ccc2c1 (stereo unspecified)
[4]
  Activity: 36.5%
[5]
  Activity: 56.2%
[6]
  Activity: 21.3%
Rattus norvegicus [2]
  inhibition in vivo at 300 µmol/kg: 24.1%
Rattus norvegicus [3]
  Activity: 44.4%
